{"source": "ChEMBL document CHEMBL2331356", "about": "“Synthesis of gatifloxacin derivatives and their biological activities against Mycobacterium leprae and Mycobacterium tuberculosis” (Bioorg Med Chem, 2013)", "key": {"[1]": {"molecular_target": "DNA gyrase subunit A/DNA gyrase subunit B (Mycobacterium tuberculosis (strain ATCC 25618 / H37Rv), UniProt P9WG45+P9WG47)", "test": "Inhibition of Mycobacterium tuberculosis DNA gyrase GyrA/GyrB assessed as reduction of enzyme supercoiling activity using relaxed pBR322 DNA substrate incubated for 1 hr at 37 degC by ethidium bromide based gel electrophoresis"}, "[2]": {"system": "Mycobacterium tuberculosis", "test": "Antimicrobial activity against Mycobacterium tuberculosis H37Rv assessed as drug concentration causing =<1% […] bacterial growth incubated for 21 to 30 days by proportion method", "format": "functional", "procedure,_shortened": "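H37Rv grown on Löwenstein-Jensen medium; 10³ and 10⁵ CFU spread on 7H11 agar with 10% OADC containing serial twofold compound dilutions. Colonies counted after 21–30 days at 37 °C. […] Compounds dissolved in DMSO or NaOH.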"}, "[3]": {"system": "Mycobacterium leprae", "test": "Inhibition of Mycobacterium leprae wild type DNA gyrase GyrA/GyrB-mediated DNA cleavable complex formation assessed as compound concentration inducing 25% DNA cleavage using relaxed pBR322 DNA substrate incubated for 1 hr at 30 degC by agarose gel electrophoresis"}, "[4]": {"system": "Mycobacterium leprae [A91V]", "test": "Inhibition of Mycobacterium leprae […] DNA gyrase GyrA/GyrB A91V mutant-mediated DNA cleavable complex formation assessed as compound concentration inducing 25% DNA cleavage using relaxed pBR322 DNA substrate incubated for 1 hr at 30 degC by agarose gel electrophoresis"}, "[5]": {"system": "Mycobacterium leprae [G89C]"}, "[6]": {"system": "Mycobacterium leprae", "test": "Inhibition of Mycobacterium leprae DNA gyrase GyrA/GyrB assessed as reduction of enzyme supercoiling activity using relaxed pBR322 DNA substrate incubated for 2 hrs at 30 degC by ethidium bromide based gel electrophoresis"}}, "note": "Active and inactive are the calls of the source. The rule behind the calls is not given here."}
{"smiles": "CCN1CCN(c2cc3c(cc2F)c(=O)c(C(=O)O)cn3C2CC2)CC1C(=O)O", "note": "(stereo not drawn)", "values": [{"measurement": "IC50", "setting": "[1]", "value": 119, "unit": "µM"}, {"measurement": "MIC", "setting": "[2]", "value": 32, "unit": "µg/mL"}, {"measurement": "CC25", "setting": "[3]", "value": ">240", "unit": "µg/mL"}, {"measurement": "CC25", "setting": "[4]", "value": "inactive"}, {"measurement": "CC25", "setting": "[5]", "value": "inactive"}, {"measurement": "IC50", "setting": "[6]", "value": 35, "unit": "µg/mL"}]}
{"smiles": "COc1c(N2CCNC(C(=O)O)C2)c(F)cc2c(=O)c(C(=O)O)cn(C3CC3)c12", "note": "(stereo not drawn)", "values": [{"measurement": "IC50", "setting": "[1]", "value": 39.5, "unit": "µM"}, {"measurement": "MIC", "setting": "[2]", "value": 16, "unit": "µg/mL"}, {"measurement": "CC25", "setting": "[3]", "value": 27, "unit": "µg/mL"}, {"measurement": "CC25", "setting": "[5]", "value": "inactive"}, {"measurement": "IC50", "setting": "[6]", "value": 20, "unit": "µg/mL"}]}
{"smiles": "CCOC(=O)C1CN(c2c(F)cc3c(=O)c(C(=O)O)cn(C4CC4)c3c2OC)CCN1", "note": "(stereo not drawn)", "values": [{"measurement": "IC50", "setting": "[1]", "value": 48.5, "unit": "µM"}, {"measurement": "MIC", "setting": "[2]", "value": "> 32", "unit": "µg/mL"}, {"measurement": "CC25", "setting": "[3]", "value": 80, "unit": "µg/mL"}, {"measurement": "CC25", "setting": "[5]", "value": "inactive"}, {"measurement": "IC50", "setting": "[6]", "value": 17, "unit": "µg/mL"}]}
{"smiles": "O=C(O)c1cn(C2CC2)c2cc(N3CCNCC3)c(F)cc2c1=O", "note": "[CIPROFLOXACIN]", "values": [{"measurement": "MIC", "setting": "[2]", "value": 0.5, "unit": "µg/mL"}, {"measurement": "CC25", "setting": "[5]", "value": "inactive"}, {"measurement": "IC50", "setting": "[6]", "value": 2, "unit": "µg/mL"}]}
{"smiles": "CCCCNC(=O)OCC1CN(c2c(F)cc3c(=O)c(C(=O)O)cn(C4CC4)c3c2OC)CCN1", "note": "(stereo not drawn)", "values": [{"measurement": "IC50", "setting": "[1]", "value": 34.7, "unit": "µM"}, {"measurement": "MIC", "setting": "[2]", "value": 8, "unit": "µg/mL"}, {"measurement": "CC25", "setting": "[3]", "value": 10, "unit": "µg/mL"}, {"measurement": "CC25", "setting": "[5]", "value": "inactive"}, {"measurement": "IC50", "setting": "[6]", "value": 10, "unit": "µg/mL"}]}
{"smiles": "CCOC(=O)C1CN(c2cc3c(cc2F)c(=O)c(C(=O)O)cn3C2CC2)CCN1", "note": "(stereo not drawn)", "values": [{"measurement": "IC50", "setting": "[1]", "value": 66.9, "unit": "µM"}, {"measurement": "MIC", "setting": "[2]", "value": 4, "unit": "µg/mL"}, {"measurement": "CC25", "setting": "[3]", "value": 20, "unit": "µg/mL"}, {"measurement": "CC25", "setting": "[5]", "value": "inactive"}, {"measurement": "IC50", "setting": "[6]", "value": 20, "unit": "µg/mL"}]}
{"smiles": "COc1c(N2C[C@@H]3CCCN[C@@H]3C2)c(F)cc2c(=O)c(C(=O)O)cn(C3CC3)c12", "note": "[MOXIFLOXACIN]", "values": [{"measurement": "MIC", "setting": "[2]", "value": 0.5, "unit": "µg/mL"}, {"measurement": "CC25", "setting": "[5]", "value": "inactive"}]}
{"smiles": "CCN(CC)C(=O)OCC1CN(c2c(F)cc3c(=O)c(C(=O)O)cn(C4CC4)c3c2OC)CCN1", "note": "(stereo not drawn)", "values": [{"measurement": "IC50", "setting": "[1]", "value": 102, "unit": "µM"}, {"measurement": "MIC", "setting": "[2]", "value": 32, "unit": "µg/mL"}, {"measurement": "CC25", "setting": "[3]", "value": 60, "unit": "µg/mL"}, {"measurement": "CC25", "setting": "[5]", "value": "inactive"}, {"measurement": "IC50", "setting": "[6]", "value": 20, "unit": "µg/mL"}]}
{"smiles": "CCCCNC(=O)OCC1CN(c2cc3c(cc2F)c(=O)c(C(=O)O)cn3C2CC2)CCN1", "note": "(stereo not drawn)", "values": [{"measurement": "IC50", "setting": "[1]", "value": 65.1, "unit": "µM"}, {"measurement": "MIC", "setting": "[2]", "value": 16, "unit": "µg/mL"}, {"measurement": "CC25", "setting": "[3]", "value": 30, "unit": "µg/mL"}, {"measurement": "CC25", "setting": "[4]", "value": "inactive"}, {"measurement": "CC25", "setting": "[5]", "value": "inactive"}, {"measurement": "IC50", "setting": "[6]", "value": 22, "unit": "µg/mL"}]}
{"smiles": "CC1COc2c(N3CCN(C)CC3)c(F)cc3c(=O)c(C(=O)O)cn1c23", "note": "(stereo not drawn) [OFLOXACIN]", "values": [{"measurement": "IC50", "setting": "[1]", "value": 16.6, "unit": "µM"}, {"measurement": "MIC", "setting": "[2]", "value": 1, "unit": "µg/mL"}, {"measurement": "CC25", "setting": "[3]", "value": 10, "unit": "µg/mL"}, {"measurement": "CC25", "setting": "[5]", "value": "inactive"}, {"measurement": "IC50", "setting": "[6]", "value": 8, "unit": "µg/mL"}]}
{"smiles": "CCN(CC)C(=O)OCC1CN(c2cc3c(cc2F)c(=O)c(C(=O)O)cn3C2CC2)CCN1", "note": "(stereo not drawn)", "values": [{"measurement": "IC50", "setting": "[1]", "value": 575, "unit": "µM"}, {"measurement": "MIC", "setting": "[2]", "value": 128, "unit": "µg/mL"}, {"measurement": "CC25", "setting": "[3]", "value": ">240", "unit": "µg/mL"}, {"measurement": "CC25", "setting": "[4]", "value": "inactive"}, {"measurement": "CC25", "setting": "[5]", "value": "inactive"}, {"measurement": "IC50", "setting": "[6]", "value": 118, "unit": "µg/mL"}]}
{"smiles": "COc1c(N2CCNC(C)C2)c(F)cc2c(=O)c(C(=O)O)cn(C3CC3)c12", "note": "(stereo not drawn) [GATIFLOXACIN]", "values": [{"measurement": "IC50", "setting": "[1]", "value": 7.99, "unit": "µM"}, {"measurement": "MIC", "setting": "[2]", "value": 0.125, "unit": "µg/mL"}, {"measurement": "CC25", "setting": "[3]", "value": 1, "unit": "µg/mL"}, {"measurement": "CC25", "setting": "[5]", "value": "inactive"}, {"measurement": "IC50", "setting": "[6]", "value": 3, "unit": "µg/mL"}]}
{"smiles": "CCN1CCN(c2c(F)cc3c(=O)c(C(=O)O)cn(C4CC4)c3c2OC)CC1C(=O)O", "note": "(stereo not drawn)", "values": [{"measurement": "IC50", "setting": "[1]", "value": 201, "unit": "µM"}, {"measurement": "MIC", "setting": "[2]", "value": 32, "unit": "µg/mL"}, {"measurement": "CC25", "setting": "[3]", "value": ">240", "unit": "µg/mL"}, {"measurement": "CC25", "setting": "[5]", "value": "inactive"}, {"measurement": "IC50", "setting": "[6]", "value": 55, "unit": "µg/mL"}]}
{"smiles": "O=C(O)c1cn(C2CC2)c2cc(N3CCNC(C(=O)O)C3)c(F)cc2c1=O", "note": "(stereo not drawn)", "values": [{"measurement": "IC50", "setting": "[1]", "value": 53.3, "unit": "µM"}, {"measurement": "MIC", "setting": "[2]", "value": 32, "unit": "µg/mL"}, {"measurement": "CC25", "setting": "[3]", "value": 30, "unit": "µg/mL"}, {"measurement": "CC25", "setting": "[5]", "value": "inactive"}, {"measurement": "IC50", "setting": "[6]", "value": 30, "unit": "µg/mL"}]}
